According to article PMC2175347 (Nucleic Acids Research, 2007):
Numbering of substitutions follows the chain as printed. Names and notes keep the numbering of the source. Values joined by “and” are separate entries in the source; they are usually repeats but may differ in a detail not shown here. Equal values may be shown once. Blank lines part the entries; values can stand above or below the molecule they belong to. No end group written: not given here.

Assays:
[1] = system: full-length G9a; assay: In vitro methylation of GST-G9a fusion fragments by G9afl; format: biochemical, murine; details: for methylation / radioactive incorporation of GST fusion fragment: fluorography and radioactive incorporation of each band, Figure 2D; for methylation of GST fusion by G9afl: tritiated AdoMet, fluorography, Figure 2C
[2] = target: T1, G9afl (Mus musculus, UniProt Q9Z148); assay: Steady-state kinetics of G9afl on peptides representing ARKT/S motifs; format: biochemical, murine; details: peptide substrate, enzyme G9afl; for kcat (turnover number) / Km: 25°C, pH 9.0, duplicate
T1 sequence (Q9Z148 1-1263): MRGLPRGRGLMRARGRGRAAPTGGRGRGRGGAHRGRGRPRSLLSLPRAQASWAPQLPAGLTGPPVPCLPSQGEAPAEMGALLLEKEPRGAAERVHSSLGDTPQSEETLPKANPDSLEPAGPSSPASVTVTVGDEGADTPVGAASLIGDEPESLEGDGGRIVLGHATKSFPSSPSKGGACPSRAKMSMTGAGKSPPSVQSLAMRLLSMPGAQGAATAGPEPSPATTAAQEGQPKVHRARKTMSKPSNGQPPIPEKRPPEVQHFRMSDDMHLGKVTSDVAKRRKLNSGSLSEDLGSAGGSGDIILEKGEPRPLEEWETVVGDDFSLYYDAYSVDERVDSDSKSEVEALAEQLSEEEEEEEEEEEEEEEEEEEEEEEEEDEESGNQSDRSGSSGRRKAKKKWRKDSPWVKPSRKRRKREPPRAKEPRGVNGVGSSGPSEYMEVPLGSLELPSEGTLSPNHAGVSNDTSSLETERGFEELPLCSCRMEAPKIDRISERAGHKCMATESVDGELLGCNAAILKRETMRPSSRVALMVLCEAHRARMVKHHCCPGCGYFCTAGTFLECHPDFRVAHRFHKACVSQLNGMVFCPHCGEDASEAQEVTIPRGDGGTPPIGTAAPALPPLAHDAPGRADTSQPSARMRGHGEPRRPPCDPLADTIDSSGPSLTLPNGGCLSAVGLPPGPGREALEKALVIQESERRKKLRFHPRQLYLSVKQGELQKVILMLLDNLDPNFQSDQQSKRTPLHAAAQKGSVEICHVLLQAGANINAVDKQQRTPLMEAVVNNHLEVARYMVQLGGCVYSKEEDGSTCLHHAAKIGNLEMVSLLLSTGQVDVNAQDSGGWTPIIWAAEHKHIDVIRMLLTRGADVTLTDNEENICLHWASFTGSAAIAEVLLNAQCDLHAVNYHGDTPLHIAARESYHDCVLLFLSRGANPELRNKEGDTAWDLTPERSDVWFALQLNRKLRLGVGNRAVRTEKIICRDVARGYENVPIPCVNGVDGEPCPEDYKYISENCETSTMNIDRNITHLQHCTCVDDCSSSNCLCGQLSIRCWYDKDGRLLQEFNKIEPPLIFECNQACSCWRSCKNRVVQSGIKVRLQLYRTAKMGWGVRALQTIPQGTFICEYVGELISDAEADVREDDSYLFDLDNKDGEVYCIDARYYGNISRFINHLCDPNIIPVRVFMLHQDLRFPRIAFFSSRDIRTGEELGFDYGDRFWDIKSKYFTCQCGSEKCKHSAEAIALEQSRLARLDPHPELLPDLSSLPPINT

[3] = target: T1, G9afl; assay: Methylation of modified H3 peptide substrates by wild-type G9a; format: biochemical, murine; details: 25 nM G9afl; Figure 4B
[4] = system: G9amut; assay: Methylation of modified H3 peptide substrates by G9amut; format: biochemical, murine; details: 25 nM G9amut; Figure 4B
[5] = system: G9a; assay: In vitro automethylation assay of G9a; format: biochemical, murine; details: 100 fold excess cold AdoMet with tritiated AdoMet; Figure 2B lanes 2 versus 3
In short: (§1)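 Automethylation: recombinant murine G9a (full-length or MBP-fused construct lacking the N-terminal 633 aa) incubated with S-adenosyl-L-[methyl-³H]methionine, either alone or, for H3 signal, with recombinant histone H3. Parallel reactions contained excess unlabelled AdoMet as competitor. Reactions run at 25°C for 1 h with 7 µM tritiated AdoMet, resolved on 4–20% SDS-PAGE, Coomassie-stained and fluorographed on film.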

[6] = system: H3; assay: In vitro methylation of histone H3; format: biochemical; details: 100 fold excess cold AdoMet with tritiated AdoMet; Figure 2B lanes 4 versus 5
In short: as §1

[7] = system: G9a; assay: Methyltransferase assay with peptide spanning amino acids 160–175 of G9a; format: biochemical, murine; details: even after 1 h of incubation; Supplementary Figure 1
[8] = system: Wt-H3; assay: Steady-state kinetics of G9a enzymes with Wt-H3 peptide; format: biochemical; details: GST fusion enzymes with Wt-H3, steady-state conditions; Supplementary Figure 2
[9] = system: HP1α; assay: Immunofluorescence co-localization with HP1α in COS-7 cells; format: cell-based; details: 48 h after transfection, Figure 6

Molecule: GST-G9a (210–246/K243A) (AQGAATAGPEPSPATTAAQEGQPKVHRARKTMSAPSN; also: GST fusion; UniProt Q9Z148 210-246, looked up, variant K243A)
methylation / radioactive incorporation of GST fusion fragment [1]: decrease in K239 methylation

kcat (turnover number) [2]: 0.0183 s⁻¹
Molecule: CGQPKVHRARKTMPKSV [G9a]

effect of phosphorylated peptide on enzyme [3]: inhibited both enzymes | effect of phosphorylated peptide on enzyme [4]: inhibited both enzymes
Molecule: CARTKQTARKST(p)GG [H3T11p]

effect of phosphorylated peptide on enzyme [3]: inhibited both enzymes | effect of phosphorylated peptide on enzyme [4]: inhibited both enzymes
Molecule: CARTKQTARKS(p)TGG [H3S10p]

kcat/Km [2]: 172 10^6 × M^−1 h^−1 | Km [2]: 0.5 ± 0.05 µM | kcat (turnover number) [2]: 0.0239 s⁻¹ and 0.0239 ± 0.00056 s⁻¹
Molecule: CADVKVHRARKTMPKSV [EuHMT]

Molecule: C[S+](CC[C@H](N)C(=O)[O-])C[C@H]1O[C@@H](n2cnc3c(N)ncnc32)[C@H](O)[C@@H]1O (stereo partly drawn) [cold AdoMet, S-adenosyl-L-methionine]
autoradiography signal for G9a [5]: not apparent | autoradiography signal for H3 [6]: not apparent

Molecule: IVLGHATKSFPSSPSK [G9aK167]
methyl group incorporation to the peptide [7]: did not observe methyl group incorporation to the peptide

kcat/Km [2]: 140 10^6 × M^−1 h^−1 | Km [2]: 0.7 ± 0.05 µM | kcat (turnover number) [2]: 0.0272 s⁻¹ and 0.0272 ± 0.0011 s⁻¹
Molecule: CPQKKVFKARKTMRVSD [mAM]

Molecule: GST-G9a (210–264/K239A) (AQGAATAGPEPSPATTAAQEGQPKVHRARATMSKPSNGQPPIPEKRPPEVQHFRM; also: GST fusion; UniProt Q9Z148 210-264, looked up, variant K239A)
methylation / radioactive incorporation of GST fusion fragment [1]: impaired

B1: GST-G9afl (K167A) (protein, UniProt Q9Z148 1-1263, looked up, variant K167A)
chain: T1 sequence (Q9Z148 1-1263) with K167A
modifications: full-length GST fusion
kcat [8]: 0.0183 s⁻¹

B2: GFP-G9amut (protein, UniProt Q9Z148 1-1263, looked up, variant K233A K239A K243A)
chain: T1 sequence (Q9Z148 1-1263) with K233A, K239A, K243A
modifications: full-length GFP fusion
co-localization with HP1α [9]: did not co-localize with HP1α

B3: 1–117: GST fusion containing 1–117 amino acids of G9a (protein, UniProt Q9Z148 1-117, looked up, fragment)
chain: MRGLPRGRGLMRARGRGRAAPTGGRGRGRGGAHRGRGRPRSLLSLPRAQASWAPQLPAGLTGPPVPCLPSQGEAPAEMGALLLEKEPRGAAERVHSSLGDTPQSEETLPKANPDSLE
modifications: GST fusion
methylation of GST fusion by G9afl [1]: did not methylate

B4: 264–633: GST fusion containing 264–633 amino acids of G9a (protein, UniProt Q9Z148 264-633, looked up, fragment)
chain: MSDDMHLGKVTSDVAKRRKLNSGSLSEDLGSAGGSGDIILEKGEPRPLEEWETVVGDDFSLYYDAYSVDERVDSDSKSEVEALAEQLSEEEEEEEEEEEEEEEEEEEEEEEEEDEESGNQSDRSGSSGRRKAKKKWRKDSPWVKPSRKRRKREPPRAKEPRGVNGVGSSGPSEYMEVPLGSLELPSEGTLSPNHAGVSNDTSSLETERGFEELPLCSCRMEAPKIDRISERAGHKCMATESVDGELLGCNAAILKRETMRPSSRVALMVLCEAHRARMVKHHCCPGCGYFCTAGTFLECHPDFRVAHRFHKACVSQLNGMVFCPHCGEDASEAQEVTIPRGDGGTPPIGTAAPALPPLAHDAPGRADTSQ
modifications: GST fusion
methylation of GST fusion by G9afl [1]: did not methylate
